What was measured:
[1] = Drug level in C57BL/6J mouse feces treated with [6]-shogaol at 200 mg/kg, po by HPLC-ECD analysis relative to control; assay type: ADME, organism-based; design: dose 200 mg/kg, route oral; settings: in vivo
Summary of the method: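 Female C57BL/6J mice gavaged once with 200 mg/kg in corn oil, or corn oil alone (n = 5 each). 24-h feces collected in metabolic cages. Feces extracted by sonication 90 min in MeOH/H2O (50/50) + 0.1% acetic acid, centrifuged, diluted fivefold. Analysed by HPLC with electrochemical array detection (Gemini C18, phosphate/acetonitrile/THF gradient), compared against vehicle controls.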

[2] = Drug level in human HCT116 cells treated with 10 uM [6]-shogaol after 24 hrs by HPLC-ECD analysis; assay type: ADME, cell-based; settings: hct-116, 24 h
Summary of the method: (§1)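 Cells (1.0 × 10⁶) attached 24 h in six-well plates, then exposed to 10 μM final in McCoy's 5A with 10% FBS. Extracted with equal volume acetonitrile, diluted 5-fold, analysed by HPLC with electrochemical detection.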

HT-29 = assay: Drug level in human HT-29 cells treated with 10 uM [6]-shogaol by HPLC-ECD analysis; assay type: ADME, cell-based; summary of the method: as §1
[3] = Drug level in human H1299 cells treated with 10 uM [6]-shogaol after 24 hrs by HPLC-ECD analysis; assay type: ADME, cell-based; settings: nci-h1299, 24 h; summary of the method: as §1
[4] = Cytotoxicity against human HCT116 cells assessed as growth inhibition after 24 hrs by MTT assay; assay type: functional, cell-based; settings: HCT-116, 24 h
Summary of the method: (§2)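 Cells seeded at 3000/well, attached 24 h at 37°C, then exposed to test agents (0–80 μM, 0.1% DMSO final) for 24 h in McCoy's 5A with 10% FBS. Medium replaced with 2.41 mM MTT for 3 h at 37°C; formazan dissolved in DMSO, absorbance 550 nm. Viability as percentage of DMSO control; mean ± S.D., n = 6.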

[5] = Cytotoxicity against human H1299 cells assessed as growth inhibition after 24 hrs by MTT assay; assay type: functional, cell-based; settings: NCI-H1299, 24 h; summary of the method: as §2
HCT-116 [6] = assay: Induction of apoptosis in human HCT116 cells assessed as apoptotic cells at 40 uM after 24 hrs by TUNEL assay; assay type: functional
Summary of the method: (§3)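 HCT-116 or H-1299 cells seeded at 1.0 × 10⁵/well, after 24 h exposed for 24 h to compound (10–80 μM) or DMSO control. Cells were proteinase K-pretreated, formaldehyde-fixed, and slide-mounted for peroxidase TUNEL staining. Ten fields per slide counted at 400×; brown-nucleus cells given as percentage of total cells; mean ± S.E., n = 10.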

NCI-H1299 [7] = assay: Induction of apoptosis in human H1299 cells assessed as apoptotic cells at 40 uM after 24 hrs by TUNEL assay; assay type: functional; summary of the method: as §3
HCT-116 [8] = assay: Induction of apoptosis in human HCT116 cells assessed as apoptotic cells at 80 uM after 24 hrs by TUNEL assay; assay type: functional; summary of the method: as §3
NCI-H1299 [9] = assay: Induction of apoptosis in human H1299 cells assessed as apoptotic cells at 80 uM after 24 hrs by TUNEL assay; assay type: functional; summary of the method: as §3
[10] = Antioxidant activity assessed as DPPH radical scavenging activity; assay type: physicochemical

| Drug excretion [1] | Drug metabolism [2] | Drug metabolism (HT-29) | Drug metabolism [3] | IC50 [10] [µM] | SMILES | IC50 [4] [µM] | IC50 [5] [µM] | Activity (HCT-116 [6]) [%] | Activity (NCI-H1299 [7]) [%] | Activity (HCT-116 [8]) [%] | Activity (NCI-H1299 [9]) [%] |
| --- | --- | --- | --- | --- | --- | --- | --- | --- | --- | --- | --- |
| metabolite_detected | metabolite_detected |  |  |  | CCCCC/C=C/C(O)CCc1ccc(O)c(OC)c1 (stereo not drawn) |  |  |  |  |  |  |
| metabolite_detected | metabolite_detected | metabolite_detected | metabolite_detected |  | CCCCCCCC(=O)CCc1ccc(O)c(OC)c1 | 84 | 66.5 | 12.9 | 8.3 | 21.1 | 19.4 |
|  |  |  |  | 12 | CCCCCCCCC[C@H](O)CC(=O)CCc1ccc(O)c(OC)c1 |  |  |  |  |  |  |
